PubChem BioAssay
Unmarked numbers belong to inactive results. Records with an inconclusive call do not appear. Calls of active or inactive are those of the source.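 How the source made its calls, unless noted: active means inhibition over a set limit, the all-compound mean plus 3 SD, in both replicate runs; inconclusive means over that limit in just one replicate run; inactive means at or under that limit in both runs.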

How the values were obtained:
[1] = OD615 S. cerevisiae growth inhibition, permissive medium, pilot counter-assay, permissive growth control for S. cerevisiae lifespan shortening project (AID 705;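 active means growth inhibition above 25% in both replicates, a cutoff set 3 SD above the mean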); settings: OD615, 24 h, at 10 µM, stronger effect = higher value
Summary of the method: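 System: Engineered DeaD yeast | Buffer or medium: SC raffinose/galactose permissive medium | Doses: 10 µM single dose, 0.25% DMSO | Times: 24 h exposure, 30 °C | Measured by: OD615 turbidity read | Read-out: Yeast growth inhibition indicated by reduced 24 h OD615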

[2] = Restrictive medium S. cerevisiae growth inhibition, OD615, pilot screen of yeast lifespan reduction project, restrictive growth control (AID 706;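 active means growth inhibition above a set limit, 3 SD over mean compound inhibition, in both replicates, cut at about 43% in these data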;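 further: modified DeaD lifespan yeast strain shifted to restrictive glucose medium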); settings: OD615, 48 h, at 10 µM, stronger effect = higher value
Summary of the method: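 Assay system: engineered S. cerevisiae DeaD strain; Buffer or medium: CSMM-D glucose medium; Dosing: 10 µM compound, 0.25% DMSO; Times: cell pre-growth 4 h, compound exposure 48 h, 30 °C; Detection: absorbance (optical density) measured at 615 nm.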

[3] = viability gain of MRP-1-high H69AR cells under doxorubicin, pilot screen, MRP-1 activator project, CellTiter-Glo, duplicate (AID 807;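 active means viability increase at or above a cutoff of the median across tested compounds plus 3 SD, cut at about 8.5% in these data, passing the limit was not always enough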;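 further: compound pretreatment 18-22 h then 72 h combined with doxorubicin; 0% = doxorubicin alone and 100% = vehicle without doxorubicin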); settings: H69AR viability with doxorubicin, CellTiter-Glo luminescence; at 10 µM; stronger effect = higher value
[4] = growth suppression of beta-catenin knockout HCT116, pilot screen, human colon tumor cells (AID 823;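 active means cell viability at or below a set limit in both duplicate runs, the limit being the all-compound median minus 4 SD, cut at about 23% in these data, passing the limit was not always enough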;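 further: 0% = wells killed by 20 µM Hyamine and 100% = untreated DMSO cell wells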); settings: CellTiter-Glo, 60 h, at 10 µM, stronger effect = lower value
[5] = growth suppression of PTEN-deleted HCT116, pilot screen, cell-based, HCT116 clonal line, CellTiter-Glo (AID 824;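 active means viability at or below 27.92% in each of two runs, the all-compound median minus 4 SD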;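 further: 0% = 20 µM Hyamine control and 100% = vehicle cell control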); settings: 60 h, at 10 µM, stronger effect = lower value
[6] = inhibitors of the yeast RAM network, pilot screen, dse1pr::URA3 reporter, 5-FOA selection (AID 869);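 further: 0% = DMSO wells with no growth and 100% = 10 µM 1-NA-PP1 with full growth; RAM network block rescues cells from 5-FOA so hits raise OD615 growth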; settings: S. cerevisiae dse1pr::URA3 5-FOA growth, OD615, 2 d; at 10 µM; stronger effect = higher value; strain carries analog-sensitive mutant Cbk1 kinase
[7] = RAM signaling pathway blockade in yeast – S. cerevisiae, Pdr1DBD-CYC8 efflux-inhibited sensitized strain, primary screen (AID 1298;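 active means RAM network inhibition above 8.4% in each of two replicates, 3 SD over the compound average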;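 further: 0% = DMSO untreated cells without growth and 100% = 10 µM 1-NA-PP1 full growth; higher means more yeast growth rescued from 5-FOA killing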); settings: S. cerevisiae cbk1-as DSE1-URA3 strain, 5-FOA growth OD615, 2 d; at 50 µM; stronger effect = higher value

| SMILES | growth inhibition [1] [%] | growth inhibition [2] [%] | viability increase [3] [%] | viability [4] | viability [5] | inhibition [6] [%] | RAM network inhibition [7] [%] |
| --- | --- | --- | --- | --- | --- | --- | --- |
| Cc1ccc2c(CC(=O)O)coc2c1 | -5.59 | 27.6 | -0.46 | 89.3% | 97.5% | -0.825 | -1.05 |
| CCCN(CCC)S(=O)(=O)c1ccc(C(=O)NCc2ccc3c(c2)OCO3)cc1 | -12.9 | -18.8 | -3.62 | 94.5% | 80.3% | 2.21 | 4.05 |
| COc1ccc(Nc2ccc3c(c2)=NC2(CCCCC2)[N+]=3[O-])cc1 | -9.92 | -11.8 | -8.28 | 2.19% (active) | 1.61% (active) | 4.35 | 6.69 |
| CCN(CC)C(=O)c1cc2c(=O)n3ccccc3nc2s1 | -4.75 | -3.33 | -3.66 | 93.7% | 96.2% | 1.94 | 0.68 |
| O=C(Cn1ncc2c(=O)oc3ccccc3c21)N1CCC(N2CCCCC2)CC1 | 9.66 | 1.36 | -1.31 | 99.5% | 99.8% | 1.65 | 4.58 |
| O=C(CSc1oc(-c2ccco2)nc1S(=O)(=O)c1ccc(Cl)cc1)NCC1CCCO1 (stereo unspecified) | 1.39 | 2.77 | -1.13 | 96.9% | 95.1% | -0.09 | 1.57 |
| COc1ccc(C2C(C(=O)N3CC(C)CC(C)C3)c3ccccc3C(=O)N2C)cc1 (stereo unspecified) | -10.8 | -4.94 | -1.09 | 96.7% | 93% | 0.305 | 0.47 |
| Cn1c(SCC(=O)N2CCCCCC2)nc2c([nH]c3ccccc32)c1=O | -14.3 | -27.8 | -5.85 | 89% | 86.7% | 3.46 | 8.37 |
| CCOc1ccc(-n2c(SCC(=O)Nc3nccs3)nc3c(c2=O)SCC3)cc1 | -7.92 | -5.48 | -0.41 | 104% | 98.3% | 3.15 | 4.65 |
| O=C(NCCn1ccc2ccccc21)c1ccc(S(=O)(=O)N2CCOCC2)cc1 | 3.54 | -8.71 | -2.92 | 101% | 96.7% | 0.33 | 6.66 |
| Cc1nnc(SCC(=O)N2CCOCC2)n1C | -6.97 | -18 | -0.95 | 106% | 101% | 2.25 | 2.02 |
| Cc1ccccc1-c1noc(-c2cccs2)n1 | 8.34 | 6.79 | -4.68 | 94% | 90.4% | 2.11 | 6 |
| COc1cccc(C(c2sc3ncnn3c2O)N2CC(C)OC(C)C2)c1 (stereo unspecified) | 4.48 | -2.31 | 2.62 | 99.1% | 95.7% | 1.34 | 2.05 |
| Cc1cccc(C)c1NC(=O)C1(NC(=O)c2cnccn2)CCCCC1 | -12.1 | 0.045 | -2.5 | 98.4% | 95.1% | 1.21 | 0.32 |
| O=C(Cc1ccc2c(c1)OCCO2)c1c(O)cc(O)cc1O | -12.3 | -4.45 | -1.79 | 96.1% | 94% | 3.34 | 6.58 |
| Cc1nc2sc(C(c3cccs3)N3CCN(c4cccc(Cl)c4)CC3)c(O)n2n1 (stereo unspecified) | -5.61 | 2.47 | 2.07 | 93.7% | 83.5% | 2.32 | 5.45 |
| CC(C)c1ccccc1NC(=O)CCCC(=O)O | -2.18 | -0.2 | -0.29 | 96.9% | 102% | 0.36 | 2.42 |
| c1ccc(C(Cc2nc(-c3cccnc3)no2)c2ccccc2)cc1 | -8.42 | -4.57 | 0.35 | 90.8% | 88.2% | 1.46 | 7.55 |
